Among the data in the array DNA melting data of Ke et al. (doi:10.1101/2024.01.08.574731) are folding enthalpy and Tm values, retold here.

A short description of data set [1]: folding enthalpy; higher = less favourable; fluorescence melt of hairpins on a sequencing array, two-state fit. The note with it: sodium 0.088 M. The procedure, abridged:
(§1)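 In 50 mM Na-HEPES pH 8.0 containing 25 mM NaCl, hairpins from the library on a sequenced MiSeq flow cell were imaged for Cy3 fluorescence at 2.5 °C steps up to 60 °C, with Cy3 and quencher oligos annealed. After normalisation to pre-quench Cy3 and to control constructs, two-state fits with bootstrapping gave melting temperature and folding enthalpy. Four replicates were combined by inverse-variance weighting, and fitted temperatures were shifted up by 9.35 °C to match UV melts.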

A short description of data set [2]: melting temperature; fluorescence melt of hairpins on a sequencing array, two-state fit, raised by 9.35 °C to match UV melts. The note with it: sodium 0.088 M. The method in brief:
as §1

As to GCGTCTGGACGC ((((....)))), the folding enthalpy in data set [1] was -34.1 kcal/mol. For the same sequence, in data set [2], the Tm is 59.8 °C.

For the sequence GCGTGAAGACGC ((((....)))), the folding enthalpy in data set [1] was -23 kcal/mol. In addition, in data set [2], the Tm is 58.3 °C.

As to GCGTGACCGAAAGGTCGC (((..(((....)))))), in data set [1], the folding enthalpy was -10.1 kcal/mol. The Tm in data set [2] was determined as 51.6 °C.

GCGTGAGAAATCACGC ((((((....)))))): the folding enthalpy in data set [1] is -29.5 kcal/mol. In addition, in data set [2], the Tm is 69 °C.

On to GCGTGAGCGAAAGCTCGC (((..(((....)))))), for which, in data set [1], the folding enthalpy was -10.4 kcal/mol. Further, the Tm in data set [2] came to 53 °C.

Regarding GCGTGAGGACGC ((((....)))), in data set [1], the folding enthalpy is -18.9 kcal/mol. For the same sequence, the Tm in data set [2] was 50.8 °C.

Take GCGTGAGTACGC ((((....)))): in data set [1], the folding enthalpy is -19.9 kcal/mol. Also, the Tm in data set [2] was 52.5 °C.

On to GCGTGCAGACGC ((((....)))), for which the folding enthalpy in data set [1] was -20.4 kcal/mol. The Tm in data set [2] is 62.5 °C.

Regarding GCGTGCATACGC ((((....)))), the folding enthalpy in data set [1] is -24.6 kcal/mol. The Tm in data set [2] turned out to be 68.7 °C.

Turning to GCGTGCGAAAGCACACGC ((((((....)))..))), in data set [1], the folding enthalpy is -15 kcal/mol. The Tm in data set [2] is 64.5 °C.

Turning to GCGTGCGAAAGCACCGC ((((((....))).))), the folding enthalpy in data set [1] was -13.8 kcal/mol. In addition, the Tm in data set [2] was determined as 67.2 °C.

GCGTGCGAAAGCATTCGC ((((((....)))..))): in data set [1], the folding enthalpy is -16.8 kcal/mol. For the same sequence, in data set [2], the Tm amounted to 52.4 °C.

Turning to GCGTGCGGAAACACACGC (((((.(....).))))), in data set [1], the folding enthalpy was -40.2 kcal/mol. The Tm in data set [2] stood at 58.5 °C.

GCGTGCGGACGC ((((....)))): the folding enthalpy in data set [1] was -15.6 kcal/mol. In addition, the Tm in data set [2] was 54.7 °C.

Regarding GCGTGCTTACGC ((((....)))), the folding enthalpy in data set [1] was -16.9 kcal/mol. Besides, the Tm in data set [2] was determined as 54.9 °C.

As to GCGTGGACGAAAGTCCGC (((..(((....)))))), the folding enthalpy in data set [1] was -11.3 kcal/mol. The Tm in data set [2] was 52.8 °C.

With GCGTGGCCACGC ((((....)))), in data set [1], the folding enthalpy was -43.9 kcal/mol. In addition, the Tm in data set [2] worked out at 62.8 °C.

GCGTGGCGAAAGCCCTGC ((..(((....)))..)): in data set [1], the folding enthalpy was -18.3 kcal/mol. Moreover, the Tm in data set [2] was found to be 47.2 °C.

With GCGTGGCGAAAGCGAAGC ((.(.((....)).).)), the folding enthalpy in data set [1] is -16.9 kcal/mol. In addition, in data set [2], the Tm stood at 50.5 °C.

On to GCGTGGCGAAAGCGAGGC ((.(.((....)).).)), for which the folding enthalpy in data set [1] was -16.8 kcal/mol. Also, the Tm in data set [2] is 51.1 °C.

Take GCGTGGCGAAAGCGTCGC (((..((....))..))): in data set [1], the folding enthalpy was -22.6 kcal/mol. For the same sequence, in data set [2], the Tm was 58.7 °C.

In the case of GCGTGGCGAAAGCTATGC ((.(.((....)).).)), the folding enthalpy in data set [1] was -31.4 kcal/mol. Also, the Tm in data set [2] amounted to 52.5 °C.

GCGTGGGGAAACTCGCGC (((.(.(....).).))): in data set [1], the folding enthalpy was -35.6 kcal/mol. Moreover, the Tm in data set [2] was 54 °C.

For GCGTGGGGACGC ((((....)))), the folding enthalpy in data set [1] was -21.1 kcal/mol. Moreover, the Tm in data set [2] was found to be 52.6 °C.

For the sequence GCGTGGTGACGC ((((....)))), the folding enthalpy in data set [1] is -17.3 kcal/mol. In data set [2], the Tm was 55.1 °C.

Take GCGTGTCTACGC ((((....)))): the folding enthalpy in data set [1] was -25.8 kcal/mol. Also, in data set [2], the Tm came out at 57.8 °C.

Consider GCGTGTGCACGC ((((....)))), for which the folding enthalpy in data set [1] is -29.9 kcal/mol. Also, the Tm in data set [2] turned out to be 57.2 °C.

Take GCGTGTGGAAACACATGC ((.((((....)))).)): the folding enthalpy in data set [1] is -42 kcal/mol. Also, the Tm in data set [2] was 57.5 °C.

Regarding GCGTGTTCACGC ((((....)))), the folding enthalpy in data set [1] is -29 kcal/mol. Also, the Tm in data set [2] came to 59.5 °C.

As for GCGTTAAAACGC ((((....)))), the folding enthalpy in data set [1] was -21.4 kcal/mol. Moreover, the Tm in data set [2] turned out to be 50.3 °C.

Turning to GCGTTAAACGC ((((...)))), in data set [1], the folding enthalpy was -19 kcal/mol. For the same sequence, in data set [2], the Tm was 50.9 °C.

Turning to GCGTTACTACGC ((((....)))), the folding enthalpy in data set [1] is -26.7 kcal/mol. The Tm in data set [2] came to 54.8 °C.

Regarding GCGTTAGAAATAACGC ((((((....)))))), the folding enthalpy in data set [1] is -37.8 kcal/mol. The Tm in data set [2] was 57.6 °C.

In the case of GCGTTAGAACGC ((((....)))), the folding enthalpy in data set [1] is -20.3 kcal/mol. For the same sequence, the Tm in data set [2] came out at 52.8 °C.

In the case of GCGTTAGGAAACCAACGC (((((.(....).))))), the folding enthalpy in data set [1] is -44.9 kcal/mol. Besides, the Tm in data set [2] is 49.8 °C.

As to GCGTTAGGAAACTAACGC (((((((....))))))), in data set [1], the folding enthalpy is -50.9 kcal/mol. In data set [2], the Tm came to 65.8 °C.

For the sequence GCGTTCAAACGC ((((....)))), the folding enthalpy in data set [1] is -24.5 kcal/mol. In addition, the Tm in data set [2] is 53.1 °C.

As for GCGTTCACACGC ((((....)))), the folding enthalpy in data set [1] was -22.6 kcal/mol. The Tm in data set [2] is 52.8 °C.

On to GCGTTCCACGC ((((...)))), for which the folding enthalpy in data set [1] was -25.3 kcal/mol. The Tm in data set [2] amounted to 59.7 °C.

With GCGTTCGAAAGAAAACGC ((((((....)))..))), the folding enthalpy in data set [1] is -27.3 kcal/mol. The Tm in data set [2] was found to be 49 °C.
